Laboratory results as given in ChEMBL document CHEMBL1135063, “Cytotoxic and antibacterial activity of 2-oxopurine derivatives” (Bioorg Med Chem Lett, 2002).
Converted amounts (≈) assume the structure as drawn.

Tests used:
[1] = tested on: Mycobacterium tuberculosis; experiment: Tested for percent inhibition against Mycobacterium tuberculosis at concentration of 12.5 ug/mL; assay type: functional
Procedure, shortened: (§1)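 M. tuberculosis H37Rv (ATCC 27294) grown in BACTEC 12B medium; inhibition read out by Microplate Alamar Blue assay.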

Lacticaseibacillus casei [2] = experiment: Tested for antibacterial activity against Lactobacillus casei; assay type: functional
Lacticaseibacillus casei [3] = experiment: Tested for inhibitory effect on Gram-positive bacterium; Lactobacillus casei; assay type: functional
K562 [4] = experiment: Cytotoxicity against chronic myelogenous leukemia cell line K-562 was determined by measuring [3H]thymidine incorporation after 48 h; assay type: functional, cell-based; conditions: Homo sapiens
Procedure, shortened: (§2)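 K-562 cells in RPMI 1640 with 10% FCS, 2 mM L-glutamine and kanamycin, humidified 5% CO2. Log-phase cells seeded at 2 × 10^4 cells/mL and exposed to compound (DMSO, 0.05% final) over a 10 to 0.078 range for 48 h. Cells were then pulsed 2 h with [3H]-thymidine, filter-harvested and cell-associated radioactivity counted. Percent inhibition or IC50 is reported with SD.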

K562 [5] = experiment: Cytotoxicity against chronic myelogenous leukemia cell line K-562 was determined by measuring [3H]thymidine incorporation at a concentration 10 ug/mL after 48 h; assay type: functional; conditions: Homo sapiens; procedure, shortened: as §2
K562 [6] = experiment: Cytotoxicity against chronic myelogenous leukemia cell line K-562 was determined by measuring [3H]thymidine incorporation at a concentration of 10 ug/mL after 48 h; assay type: functional; conditions: Homo sapiens; procedure, shortened: as §2
K562 [7] = experiment: Cytotoxicity against chronic myelogenous leukemia cell line K-562 was determined by measuring [3H]thymidine incorporation at a concentration of 1.25 ug/mL after 48 h; assay type: functional; conditions: Homo sapiens; procedure, shortened: as §2
K562 [8] = experiment: Cytotoxicity against chronic myelogenous leukemia cell line K-562 was determined by measuring [3H]thymidine incorporation at a concentration of 10 ug/mL after 5 h; assay type: functional; conditions: Homo sapiens
Procedure, shortened: (§3)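 K-562 cells in RPMI 1640 with 10% FCS, 2 mM L-glutamine and kanamycin, 5% CO2. Log-phase cells seeded at 4 × 10^4 cells/mL and exposed to compound (DMSO, 0.05% final) over a 10 to 0.078 range for 5 h. Cells were then pulsed 2 h with [3H]-thymidine, harvested onto fiberglass filters and counted. IC50 is the concentration inhibiting incorporation by 50%. Values are given with SD.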

K562 [9] = experiment: Concentration that reduces [3H]thymidine incorporation by 50% in chronic myelogenous leukemia cell line K-562 after 5 h; assay type: functional, cell-based; conditions: Homo sapiens; procedure, shortened: as §3
K562 [10] = experiment: Cytotoxicity against chronic myelogenous leukemia cell line K-562 was determined by measuring [3H]-thymidine incorporation at a concentration of 1.25 ug/mL after 5 h; assay type: functional; conditions: Homo sapiens; procedure, shortened: as §3
K562 [11] = experiment: Cytotoxicity against chronic myelogenous leukemia cell line K-562 was determined by measuring [3H]thymidine incorporation at a concentration of 1.00 ug/mL after 5 h; assay type: functional; conditions: Homo sapiens; procedure, shortened: as §3
K562 [12] = experiment: Cytotoxicity against chronic myelogenous leukemia cell line K-562 determined using [3H]thymidine incorporation at a concentration of 1.00 ug/mL after 48 h; assay type: functional; conditions: Homo sapiens; procedure, shortened: as §2
K562 [13] = experiment: Cytotoxicity against chronic myelogenous leukemia cell line K-562 determined using [3H]thymidine incorporation at a concentration 10 ug/mL after 48 h; assay type: functional; conditions: Homo sapiens; procedure, shortened: as §2
[14] = tested on: Mycobacterium tuberculosis; experiment: Antibacterial activity was evaluated against Mycobacterium tuberculosis; assay type: functional; procedure, shortened: as §1
[15] = tested on: Mycobacterium tuberculosis; experiment: Tested for antibacterial activity against Mycobacterium tuberculosis; assay type: functional; procedure, shortened: as §1
K562 [16] = experiment: Cytotoxicity against chronic myelogenous leukemia cell line K-562 was determined by measuring [3H]thymidine incorporation at a concentration of 1.00 ug/mL after 48 h; assay type: functional; conditions: Homo sapiens; procedure, shortened: as §2
Mycobacterium avium = experiment: Tested for percent inhibition against Mycobacterium avium at 12.5 ug/mL; assay type: functional
Vero = experiment: Tested for inhibition against Vero cells at 12.5 ug/mL; assay type: functional, cell-based; conditions: Chlorocebus sabaeus
[17] = tested on: Mycobacterium tuberculosis; experiment: Tested for percent inhibition against Mycobacterium tuberculosis at 12.5 ug/mL; assay type: functional; procedure, shortened: as §1
[18] = tested on: Mycobacterium tuberculosis; experiment: Tested for percent inhibition against Mycobacterium tuberculosis at a concentration of 12.5 ug/mL; assay type: functional; procedure, shortened: as §1
K562 [19] = experiment: Cytotoxicity against chronic myelogenous leukemia cell line K-562 was determined by measuring [3H]thymidine incorporation after 5 h; assay type: functional, cell-based; conditions: Homo sapiens; procedure, shortened: as §3
K562 [20] = experiment: Cytotoxicity against chronic myelogenous leukemia cell line K-562 was determined by measuring [3H]thymidine incorporation at a concentration of 1 ug/mL after 5 h; assay type: functional; conditions: Homo sapiens; procedure, shortened: as §3
K562 [21] = experiment: Cytotoxicity against chronic myelogenous leukemia cell line K-562 was determined by measuring [3H]thymidine incorporation at a concentration 1 ug/mL after 48 h; assay type: functional; conditions: Homo sapiens; procedure, shortened: as §2
[22] = tested on: Mycobacterium tuberculosis; experiment: Tested for percent inhibition against Mycobacterium tuberculosis at 12.5 ug/mL concentration; assay type: functional; procedure, shortened: as §1

O=c1nc2c(ncn2Cc2ccccc2)c(-c2cccs2)n1Cc1ccccc1
inhibition at 12.5 µg/mL [1]: 0% | MIC (Lacticaseibacillus casei [2]): > 10 µg/mL

O=C1N(Cc2ccccc2)c2nc[nH]c2C(c2ccccc2)N1Cc1ccccc1 (configuration not stated)
MIC (Lacticaseibacillus casei [3]): 10 µg/mL (≈ 25.3 µM) | IC50 (K562 [4]): > 10 µg/mL | inhibition at 10 µg/mL (K562 [5]): 32%

O=c1nc2c(cn1Cc1ccccc1)ncn2Cc1ccccc1
IC50 (K562 [4]): > 10 µg/mL | inhibition at 10 µg/mL (K562 [6]): 37% | inhibition at 1.25 µg/mL (K562 [7]): 5.7% | inhibition at 10 µg/mL (K562 [8]): 16% | IC50 (K562 [9]): > 10 µg/mL | inhibition at 1.25 µg/mL (K562 [10]): 4.4%

CCC1(c2ccccc2)c2ncn(Cc3ccccc3)c2NC(=O)N1Cc1ccccc1 (configuration not stated)
inhibition at 10 µg/mL (K562 [5]): 80%

O=c1nc2c(ncn2Cc2ccccc2)c(C#CC2CC2)n1Cc1ccccc1
IC50 (K562 [4]): 0.2 µg/mL (≈ 0.526 µM) | inhibition at 10 µg/mL (K562 [5]): 97% | inhibition at 1.25 µg/mL (K562 [7]): 100% | inhibition at 10 µg/mL (K562 [8]): 98% | IC50 (K562 [9]): 0.4 µg/mL (≈ 1.05 µM) | inhibition at 1.25 µg/mL (K562 [10]): 98%

O=C1Nc2c(ncn2Cc2ccccc2)C(C#Cc2ccccc2)N1Cc1ccccc1 (configuration not stated)
inhibition at 1 µg/mL (K562 [11]): 20% | IC50 (K562 [4]): 0.8 µg/mL (≈ 1.91 µM) | inhibition at 1 µg/mL (K562 [12]): 59% | inhibition at 10 µg/mL (K562 [13]): 100% | IC50 (K562 [9]): 1.4 µg/mL (≈ 3.35 µM)

CC(C)c1c2ncn(Cc3ccccc3)c2nc(=O)n1Cc1ccccc1
IC50 (K562 [4]): > 10 µg/mL | inhibition at 10 µg/mL (K562 [5]): 18%

Clc1nc(-c2cccs2)c2ncn(Cc3ccccc3)c2n1
MIC [14]: 1.56 µg/mL (≈ 4.77 µM)

O=c1nc2c(ncn2Cc2ccccc2)c(C#Cc2ccccc2)n1Cc1ccccc1
inhibition at 1 µg/mL (K562 [11]): 48% | MIC [15]: 12.5 µg/mL (≈ 30 µM) | IC50 (K562 [4]): 0.7 µg/mL (≈ 1.68 µM) | inhibition at 10 µg/mL (K562 [5]): 100% | inhibition at 1 µg/mL (K562 [16]): 90% | inhibition at 12.5 µg/mL (Mycobacterium avium): 60% | IC50 (Vero): < 0.2 µg/mL | IC50 (K562 [9]): 1 µg/mL (≈ 2.4 µM) | inhibition at 12.5 µg/mL [17]: 95% | MIC (Lacticaseibacillus casei [2]): > 10 µg/mL

O=C1Nc2c(ncn2Cc2ccccc2)C(C(F)(F)F)N1Cc1ccccc1 (configuration not stated)
IC50 (K562 [4]): 2 µg/mL (≈ 5.18 µM) | inhibition at 10 µg/mL (K562 [5]): 97% | inhibition at 1.25 µg/mL (K562 [7]): 26% | inhibition at 10 µg/mL (K562 [8]): 51% | IC50 (K562 [9]): 10 µg/mL (≈ 25.9 µM) | inhibition at 1.25 µg/mL (K562 [10]): 15.4%

O=c1nc2c(ncn2Cc2ccccc2)c(-c2ccco2)n1Cc1ccccc1
inhibition at 12.5 µg/mL [18]: 0% | MIC (Lacticaseibacillus casei [2]): > 10 µg/mL

O=c1nc2c(ncn2Cc2ccccc2)c(C(F)(F)F)n1Cc1ccccc1
IC50 (K562 [4]): > 10 µg/mL | inhibition at 10 µg/mL (K562 [5]): 11%

Sc1ncnc2nc[nH]c12 [MERCAPTOPURINE ANHYDROUS]
IC50 (K562 [4]): 0.4 µg/mL (≈ 2.63 µM) | IC50 (K562 [19]): 8.5 µg/mL (≈ 55.9 µM)

CC(C)C1c2ncn(Cc3ccccc3)c2NC(=O)N1Cc1ccccc1 (configuration not stated)
IC50 (K562 [4]): 10 µg/mL (≈ 27.7 µM) | inhibition at 10 µg/mL (K562 [5]): 51%

O=C1Nc2c(ncn2Cc2ccccc2)C(c2ccccc2)N1Cc1ccccc1 (configuration not stated)
IC50 (K562 [4]): 0.2 µg/mL (≈ 0.507 µM) | inhibition at 10 µg/mL (K562 [5]): 90% | inhibition at 1.25 µg/mL (K562 [7]): 85% | inhibition at 10 µg/mL (K562 [8]): 69% | IC50 (K562 [9]): 5.1 µg/mL (≈ 12.9 µM) | inhibition at 1.25 µg/mL (K562 [10]): 9.1%

O=C1Nc2c(ncn2Cc2ccccc2)C(C#CC2CC2)(C(F)(F)F)N1Cc1ccccc1 (configuration not stated)
IC50 (K562 [4]): 0.2 µg/mL (≈ 0.444 µM) | inhibition at 10 µg/mL (K562 [5]): 100% | inhibition at 1.25 µg/mL (K562 [7]): 99% | inhibition at 10 µg/mL (K562 [8]): 94% | IC50 (K562 [9]): 0.4 µg/mL (≈ 0.888 µM) | inhibition at 1.25 µg/mL (K562 [10]): 66%

O=C1Nc2[nH]cnc2C(C#CC2CC2)(C(F)(F)F)N1 (configuration not stated)
inhibition at 1 µg/mL (K562 [20]): 0.3% | IC50 (K562 [4]): > 1 µg/mL | inhibition at 1 µg/mL (K562 [21]): 0.8% | IC50 (K562 [9]): > 1 µg/mL

O=C1Nc2c(ncn2Cc2ccccc2)C(C#CC2CC2)N1Cc1ccccc1 (configuration not stated)
IC50 (K562 [4]): 1.3 µg/mL (≈ 3.4 µM) | inhibition at 10 µg/mL (K562 [5]): 98% | inhibition at 1.25 µg/mL (K562 [7]): 42% | inhibition at 10 µg/mL (K562 [8]): 90% | IC50 (K562 [9]): 1.6 µg/mL (≈ 4.18 µM) | inhibition at 1.25 µg/mL (K562 [10]): 35%

CC1c2ncn(Cc3ccccc3)c2NC(=O)N1Cc1ccccc1 (configuration not stated)
IC50 (K562 [4]): 1.4 µg/mL (≈ 4.21 µM) | inhibition at 10 µg/mL (K562 [5]): 98% | inhibition at 1.25 µg/mL (K562 [7]): 33% | inhibition at 10 µg/mL (K562 [8]): 76.4% | IC50 (K562 [9]): 2.5 µg/mL (≈ 7.52 µM)

O=c1nc2c(ncn2Cc2ccccc2)c(-c2ccccc2)n1Cc1ccccc1
inhibition at 10 µg/mL (K562 [5]): 70% | inhibition at 12.5 µg/mL [22]: 0% | MIC (Lacticaseibacillus casei [2]): > 10 µg/mL

O=C1Nc2ncn(Cc3ccccc3)c2C(c2ccccc2)N1Cc1ccccc1 (configuration not stated)
IC50 (K562 [4]): > 10 µg/mL | inhibition at 10 µg/mL (K562 [5]): 48%
